Key:
Format in all cases: functional
Conditions in all cases: route oral
Rattus norvegicus [1] = assay: Inhibition of carrageenan-induced rat's paw edema (CPE) after peroral administration of 100 mg/kg dose.
How it was run: (§1)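 Male Wistar rats (about 150 g) were dosed orally with compound suspended in 5% arabic gum, 1 h before a subplantar hind-paw injection of 0.1 mL saline. The irritant was 1% zymosan for 33 or 1% λ-carrageenin for 34. Paw volume was measured by plethysmograph before dosing and at 4 h (zymosan) or 3 h (carrageenin). Swelling is relative to initial volume, as mean ± SEM. % inhibition is versus the control group's mean swelling.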

Rattus norvegicus [2] = assay: Compound was tested for the inhibition of rat reversed passive Arthus pleurisy after peroral administration of 100 mg/kg dose at 0.65 mL of exudate volume with 0.84 mL of control (injected intrapleurally)
How it was run: (§2)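 Male Wistar rats (about 250 g) were given compound orally before the antiserum. Under ether anesthesia, 0.2 mL rabbit anti-egg albumin antiserum was injected intrapleurally. After 30 min, egg albumin (15 mg/100 g body weight in 0.1 mL saline) was given iv. Rats were killed 4.5 h later and the thoracic cavity was rinsed with 5 mL saline. Exudate volume and infiltrated cell number were measured, with inhibition % versus controls as mean ± SEM.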

Rattus norvegicus [3] = assay: Antiinflammatory activity on Zymosan-induced rat's paw edema(ZPE) after peroral administration of 100 mg/kg dose with control swelling of 62.8%
How it was run: (§3)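 Male Wistar rats weighing about 150 g were dosed orally with compound suspended in 5% arabic gum. 1 h later, 1% zymosan in 0.1 mL saline was injected subplantarly into the hind paw. Paw volume was measured by plethysmograph before dosing and 4 h after zymosan, with edema as the volume difference. Inhibition % was derived from mean swelling versus the control group.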

Rattus norvegicus [4] = assay: Compound was tested for the inhibition of rat reversed passive Arthus pleurisy after peroral administration of 100 mg/kg dose at 4.66*10e6 no of cells with 5.72*10e6 cells of control
How it was run: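 Male Wistar rats (about 250 g) under ether received 0.2 mL rabbit anti-egg-albumin antiserum intrapleurally. Thirty min later they got 15 mg EA/100 g body weight in 0.1 mL saline iv. Compounds were given orally beforehand. Rats were killed 4.5 h after induction and the thoracic cavity rinsed with 5 mL saline. Exudate volume and infiltrated cell count were read as mean ± SE. % inhibition is versus control.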

Rattus norvegicus [5] = assay: Antiinflammatory activity on Carrageenan rat's paw edema(CPE) after peroral administration of 100 mg/kg dose with control swelling of 68.1%
Rattus norvegicus [6] = assay: Inhibition of Zymosan-induced rat's paw edema(ZPE) after peroral administration of 100 mg/kg dose.; how it was run: as §1
Rattus norvegicus [7] = assay: Antiinflammatory activity on Carrageenan rat's paw edema(CPE) after peroral administration of 100 mg/kg dose with control swelling of 64.2%
Rattus norvegicus [8] = assay: Compound was tested for the inhibition of rat reversed passive Arthus pleurisy after peroral administration of 100 mg/kg dose at 0.42 mL of exudate volume with 0.52 mL of control (injected intrapleurally); how it was run: as §2
Rattus norvegicus [9] = assay: Compound was tested for the inhibition of rat reversed passive Arthus pleurisy after peroral administration of 100 mg/kg dose at 2.23*10e6 no of cells with 2.28*10er cells of control; how it was run: as §2
Rattus norvegicus [10] = assay: Antiinflammatory activity on Zymosan-induced rat's paw edema(ZPE) after peroral administration of 100 mg/kg dose with control swelling of 72.9%; how it was run: as §3

Compound | inhibition in vivo at 100 mg/kg (Rattus norvegicus [1]) | inhibition in vivo at 100 mg/kg (Rattus norvegicus [2]) | Swelling (Rattus norvegicus [3]) | inhibition in vivo at 100 mg/kg (Rattus norvegicus [4]) | Swelling (Rattus norvegicus [5]) | inhibition in vivo at 100 mg/kg (Rattus norvegicus [6]) | Swelling (Rattus norvegicus [7]) | inhibition in vivo at 100 mg/kg (Rattus norvegicus [8]) | inhibition in vivo at 100 mg/kg (Rattus norvegicus [9]) | Swelling (Rattus norvegicus [10])
Cc1ccc(NC(=O)c2c(O)c3cccnc3n(-c3ccccc3)c2=O)cc1 | 2.2% | 22.4% | 65% | 21.5% | 66.6% | -3.5% |  |  |  | 
CNC(=O)c1c(O)c2cccnc2n(-c2ccccc2)c1=O | 21% |  |  |  |  | 9.6% | 50.7% | 22.3% | 3.2% | 65.9%

From ChEMBL document CHEMBL1126267, “A novel synthesis and potent antiinflammatory activity of 4-hydroxy-2(1H)-oxo-1-phenyl-1,8-naphthyridine-3-carboxamides” (1992)
